From ChEMBL document CHEMBL3045248, “Stereoselective synthesis and antifungal activities of (E)-alpha-(methoxyimino)benzeneacetate derivatives containing 1,3,5-substituted pyrazole ring” (2006)

Assays:
Format in all cases: functional
[1] = tested on: Botryosphaeria berengeriana; test: Fungicidal activity against Botryosphaeria berengeriana assessed as inhibition of mycelial elongation at 50 ug/mL incubated for 48 hr
Method in brief: (§1)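 Poisoned-food plate assay on potato glucose agar: DMF stock of 500 mg/L mixed 1:9 into molten medium at 50 °C, poured and set, then seeded with a 4 mm mycelial disk. Plates inverted, incubated 28 °C for 48 h. Water as blank control. Colony radius (mm) measured, triplicate; inhibition I = [(C − T)/C] × 100% versus control radius. Field isolates from crops.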

Rhizoctonia solani = test: Fungicidal activity against Rhizoctonia solani assessed as inhibition of mycelial elongation at 50 ug/mL incubated for 48 hr; method in brief: as §1
Botrytis cinerea = test: Fungicidal activity against Botryotinia fuckeliana assessed as inhibition of mycelial elongation at 50 ug/mL incubated for 48 hr; method in brief: as §1
Fusarium graminearum = test: Fungicidal activity against Fusarium graminearum assessed as inhibition of mycelial elongation at 50 ug/mL incubated for 48 hr
Method in brief: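 Field isolate of G. zeae taken from crops. A 500 mg/L DMF stock (1 mL) was mixed with 9 mL molten potato glucose agar at 50 °C and poured into plates. A 4 mm mycelial disk was placed on each plate, which was inverted and kept at 28 °C for 48 h. Water served as the blank. Colony radius was measured in triplicate, and inhibition was calculated as (C−T)/C×100%.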

Bipolaris maydis = test: Fungicidal activity against Cochliobolus heterostrophus assessed as inhibition of mycelial elongation at 50 ug/mL incubated for 48 hr; method in brief: as §1

Compound | inhibition at 50 µg/mL [1] [%] | inhibition at 50 µg/mL (Rhizoctonia solani) [%] | inhibition at 50 µg/mL (Botrytis cinerea) [%] | inhibition at 50 µg/mL (Fusarium graminearum) [%] | inhibition at 50 µg/mL (Bipolaris maydis) [%]
CO/N=C(/C(=O)OC)c1ccccc1CO/N=C/c1c(C)nn(C)c1Oc1ccc(C)cc1 | 88.2 | 90.2 | 80.8 | 50 | 72.7
CO/N=C(/C(=O)OC)c1ccccc1CO/N=C/c1c(C)nn(C)c1Oc1ccccc1C | 76.5 | 83.7 | 80.8 | 53.1 | 72.7
CO/N=C(/C(=O)OC)c1ccccc1CO/N=C/c1c(C)nn(C)c1Oc1cccc(C)c1 | 100 | 88 | 80.8 | 96.9 | 81.8
CO/N=C(/C(=O)OC)c1ccccc1CO/N=C/c1c(C)nn(C)c1Oc1ccc(Cl)cc1 | 92.6 | 100 | 100 | 80 | 92.9
CO/N=C(/C(=O)OC)c1ccccc1CO/N=C/c1c(C)nn(C)c1Oc1ccc(Cl)cc1Cl | 96.3 | 99 | 100 | 88.6 | 92.9
CO/N=C(/C(=O)OC)c1ccccc1CO/N=C/c1c(C)nn(C)c1Oc1cccc([N+](=O)[O-])c1 | 77.8 | 91.6 | 98.8 | 62.9 | 64.3
CO/N=C(/C(=O)OC)c1ccccc1CO/N=C/c1c(C)nn(C)c1Oc1ccccc1F | 88.2 | 83.7 | 84.6 | 50 | 68.2
CO/N=C(/C(=O)OC)c1ccccc1CO/N=C/c1c(C)nn(C)c1Oc1ccc(F)cc1 | 100 | 90.2 | 88.5 | 59.4 | 86.4
CO/N=C(/C(=O)OC)c1ccccc1CO/N=C/c1c(C)nn(C)c1Oc1cccc(C(F)(F)F)c1 | 88.2 | 83.7 | 92.3 | 68.8 | 68.2
CO/N=C(/C(=O)OC)c1ccccc1CO/N=C/c1c(C)nn(C)c1OC | 100 | 82.7 | 85.4 | 79.4 | 86.7
CCOc1c(/C=N/OCc2ccccc2/C(=N\OC)C(=O)OC)c(C)nn1C | 100 | 92.5 | 96.8 | 90.5 | 92.6
CCCOc1c(/C=N/OCc2ccccc2/C(=N\OC)C(=O)OC)c(C)nn1C | 93.8 | 87.8 | 87.1 | 78.4 | 85
CO/N=C(/C(=O)OC)c1ccccc1CO/N=C/c1c(C)nn(C)c1OCC(F)(F)F | 95.5 | 91.8 | 100 | 80 | 90.9
CO/N=C(/C(=O)OC)c1ccccc1COc1ccccc1C [KRESOXIM-METHYL] | 98.5 | 66.1 | 97.2 | 96.8 | 90.6
